Assay results published in ChEMBL document CHEMBL3860086, “Antivirulence C-Mannosides as Antibiotic-Sparing, Oral Therapeutics for Urinary Tract Infections” (J Med Chem, 2016).
Calls of active or inactive are those of the source. No cut-off for these calls is given here.

Tests used:
[1] = molecular target: Type 1 fimbrin D-mannose specific adhesin (Escherichia coli K-12) (UniProt P08191); assay: Inhibition of Escherichia coli UTI89 FimH assessed as decrease in hemagglutination of guinea pig red blood cells after 4 to 18 hrs
Type 1 fimbrin D-mannose specific adhesin (Escherichia coli K-12), sequence (P08191 whole entry, the tested form may be a part): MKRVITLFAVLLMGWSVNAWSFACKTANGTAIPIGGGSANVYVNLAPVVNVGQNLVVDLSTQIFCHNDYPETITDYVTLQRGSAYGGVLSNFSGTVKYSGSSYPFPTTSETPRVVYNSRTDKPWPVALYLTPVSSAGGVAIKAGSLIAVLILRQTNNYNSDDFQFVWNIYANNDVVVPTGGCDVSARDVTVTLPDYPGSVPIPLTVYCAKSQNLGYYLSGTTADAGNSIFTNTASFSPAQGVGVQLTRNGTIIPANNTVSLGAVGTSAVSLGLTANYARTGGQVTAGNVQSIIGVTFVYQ
Procedure, shortened: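 Hemagglutination inhibition with clinical UPEC strain UTI89 and guinea pig red blood cells, run per an earlier described protocol.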

[2] = molecular target: Type 1 fimbrin D-mannose specific adhesin (Escherichia coli K-12) (UniProt P08191); assay: Binding affinity to Escherichia coli UTI89 FimH lectin domain at 100 uM after 30 mins by SYPRO Orange-staining-based differential scanning fluorimetry
Procedure, shortened: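 Thermal shift (DSF) binding with FimH lectin domain (FimHL) at 10 μM, with or without 100 μM mannoside; otherwise run per an earlier described method.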

Escherichia coli [3] = assay: (§1) Antibacterial activity against Escherichia coli UTI89 with kanamycin cassette inserted in chromosome in C3H/HeN mouse acute cystitis model assessed as decrease in bacterial burden in urinary bladder at 25 mg/kg, po administered 30 mins prior to infection measured at 6 hrs post infection relative to control; type: functional
Procedure, shortened: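 Female C3H/HeN mice (6–8 weeks) get 25 mg/kg mannoside by mouth in 10% cyclodextrin 30 min before infection. Infection is transurethral: 50 μL of 1–2 × 10^7 UTI89KAN under isoflurane. The inoculum is grown type 1-inducing (2 × 24 h static LB, 37 °C), washed and resuspended in PBS. At 6 h, bladders are homogenized, serially diluted and plated on LB with 50 μg/mL kanamycin for CFU.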

[4] = Drug uptake in C3H/HeN mouse urine at 50 mg/kg, po administered through gavage after 8 hrs by LC-MS/MS analysis; type: ADME, organism-based; conditions: read-out: Drug uptake
Procedure, shortened: (§2)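 Mouse urine PK: C3H/HeN mice given 100 μL of 10 mg/mL mannoside in 10% cyclodextrin (50 mg/kg) by oral gavage. Urine sampled at several time points over 8 h and mannoside quantified by HPLC and mass spectrometry.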

[5] = Ratio of drug level in C3H/HeN mouse urine to IC50 for Escherichia coli UTI89 FimH-mediated biofilm formation
[6] = Clearance in Sprague-Dawley rat at 3 mg/kg, iv after 5 mins to 24 hrs by LC-MS/MS analysis; type: ADME, organism-based; conditions: in vivo
Procedure, shortened: (§3)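 Rat plasma PK: mannoside concentrations in plasma followed after either a 10 mg/kg oral dose or a 3 mg/kg intravenous dose.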

[7] = Ratio of drug level in C3H/HeN mouse urine to EC90 for Escherichia coli UTI89 FimH-mediated hemagglutination of guinea pig red blood cells
Escherichia coli [8] = assay: as §1, with “mouse chronic” for “mouse acute”, “administered 14 days post” for “administered 30 mins prior to”, “at 12” for “at 6”, “post dose” for “post infection”; type: functional
Procedure, shortened: (§4)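 Female C3H/HeN mice (6–8 weeks) are infected transurethrally under isoflurane with 1–2 × 10^8 UTI89KAN (type 1-induced, PBS-washed) in 50 μL. Urine titers at day 12 select chronic infection (≥10^5). At 2 weeks, mice get oral gavage of 100 μL mannoside in 10% cyclodextrin. At set times, bladders are homogenized, serially diluted and plated on kanamycin LB for CFU.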

[9] = Drug uptake in C3H/HeN mouse urine at 50 mg/kg, po administered through gavage after 1 hr by LC-MS/MS analysis; type: ADME, organism-based; conditions: in vivo; procedure, shortened: as §2
[10] = Oral bioavailability in Sprague-Dawley rat at 10 mg/kg after 15 mins to 24 hrs by LC-MS/MS analysis; type: ADME, organism-based; conditions: in vivo; procedure, shortened: as §3
[11] = Volume of distribution at steady state in Sprague-Dawley rat at 3 mg/kg, iv after 5 mins to 24 hrs by LC-MS/MS analysis; type: ADME, organism-based; conditions: in vivo; procedure, shortened: as §3
[12] = Half life in simulated gut fluid (unknown origin); type: ADME
Procedure, shortened: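 Stability is measured in simulated gut fluid at pH 1.2.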

[13] = Half life in liver microsomes (unknown origin); type: ADME
Escherichia coli [14] = assay: as §1, with “chronic” for “acute”, “50” for “25”, “14 days post” for “30 mins prior to”, “dose (reference value: 10^7 CFU)” for “infection relative to control”; type: functional; procedure, shortened: as §4
Escherichia coli [15] = assay: as §1, with “chronic” for “acute”, “50” for “25”, “14 days post” for “30 mins prior to”, “2” for “6”, “dose (reference value: 10^7 CFU)” for “infection relative to control”; type: functional; procedure, shortened: as §4
Escherichia coli [16] = assay: as §1, with “chronic” for “acute”, “50” for “25”, “14 days post” for “30 mins prior to”, “12” for “6”, “dose (reference value: 10^7 CFU)” for “infection relative to control”; type: functional; procedure, shortened: as §4

Row | SMILES | EC90 [1] [nM] | Tm [2] [°C] | also measured
1 | OC[C@H]1O[C@H](n2cc(-c3ccccc3)nn2)[C@@H](O)[C@@H](O)[C@@H]1O | 32000 |  | 
2 | Cc1cc(-c2ccc3c(c2)C(=O)NCC3)ccc1[C@@H](O)[C@H]1O[C@H](CO)[C@@H](O)[C@H](O)[C@@H]1O | 6 | 76.5 | Activity (Escherichia coli [3]): Active
3 | Cc1cc(-c2ccc3ccnc(N)c3c2)ccc1[C@@H](O)[C@H]1O[C@H](CO)[C@@H](O)[C@H](O)[C@@H]1O | 6 | 77.7 | Activity (Escherichia coli [3]): Active
4 | CNC(=O)c1cccc(-c2ccc(C[C@H]3O[C@H](CO)[C@@H](O)[C@H](O)[C@@H]3O)cc2)c1 | 1000 |  | 
5 | Cc1cc(-c2ccc3ccnc(N)c3c2)ccc1O[C@H]1O[C@H](CO)[C@@H](O)[C@H](O)[C@@H]1O | 20 | 75.1 | 
6 | CNC(=O)c1cccc(-c2ccc([C@@H](O)[C@H]3O[C@H](CO)[C@@H](O)[C@H](O)[C@@H]3O)c(C)c2)c1 | 31 | 75.4 | concentration at 8 h [4]: 50 µM; Ratio [5]: > 10; clearance [6]: 34.9 mL/min/kg; Ratio [7]: 1600; fold change (FC) (Escherichia coli [8]): 3
7 | CNC(=O)c1cccc(-c2ccc(O[C@H]3O[C@H](COP(=O)(O)O)[C@@H](O)[C@H](O)[C@@H]3O)c(C)c2)c1 |  |  | Activity (Escherichia coli [3]): Active
8 | Cc1cc(-c2cccc3cnccc23)ccc1O[C@H]1O[C@H](CO)[C@@H](O)[C@H](O)[C@@H]1O | 62 | 75 | 
9 | Cc1cc(-c2ccc3cc[nH]c(=O)c3c2)ccc1O[C@H]1O[C@H](CO)[C@@H](O)[C@H](O)[C@@H]1O | 31 | 75.4 | fold change (FC) (Escherichia coli [3]): 2; F [10]: 7%; Vdss [11]: 6.7 L; clearance [6]: 408 mL/min/kg; half-life [12]: > 2 h; half-life [13]: > 2 h
10 | CNC(=O)c1cccc(-c2ccc(O[C@H]3O[C@H](COC(C)=O)[C@@H](OC(C)=O)[C@H](OC(C)=O)[C@@H]3OC(C)=O)c(C)c2)c1 |  |  | Activity (Escherichia coli [3]): Active; concentration at 8 h [4]: 20 µM; Ratio [5]: > 10; Activity (Escherichia coli [8]): Active
11 | CNC(=O)c1cc(C(=O)NC)cc(-c2ccc(O[C@H]3O[C@H](CO)[C@@H](O)[C@H](O)[C@@H]3O)c(C)c2)c1 | 16 |  | Drug uptake [9]: Active; Ratio [5]: > 10; Activity (Escherichia coli [14]): 10000 CFU; Activity (Escherichia coli [15]): 100000 CFU; Activity (Escherichia coli [16]): 100000 CFU; Activity (Escherichia coli [8]): Active; half-life [12]: > 2 h; half-life [13]: > 2 h
12 | Cc1cc(-c2ccc3c(c2)C(=O)NCC3)ccc1O[C@H]1O[C@H](CO)[C@@H](O)[C@H](O)[C@@H]1O | 32 | 75 | 
13 | Cc1cc(-c2ccc3cc[nH]c(=O)c3c2)ccc1[C@@H](O)[C@H]1O[C@H](CO)[C@@H](O)[C@H](O)[C@@H]1O | 8 | 77.5 | fold change (FC) (Escherichia coli [3]): 2
14 | COC(=O)c1cccc(-c2ccc(N[C@H]3O[C@H](CO)[C@@H](O)[C@H](O)[C@@H]3O)cc2)c1 | 4000 |  | 

Second part, led by results:

Row | EC90 [1] [nM] | Tm [2] [°C] | SMILES | also measured
15 | 24000 | 66.4 | CNC(=O)c1cccc(-c2ccc([C@H](O)[C@H]3O[C@H](CO)[C@@H](O)[C@H](O)[C@@H]3O)c(C)c2)c1 | 
16 | 500 | 73.2 | CNC(=O)c1cccc(-c2ccc(O[C@H]3O[C@H](CO)[C@@H](O)[C@H](O)[C@@H]3O)cc2)c1 | 
17 | 16000 |  | O=C(NC[C@H]1O[C@H](CO)[C@@H](O)[C@H](O)[C@@H]1O)c1ccc(Br)cc1 | 
18 | 24000 | 67.2 | CNC(=O)c1cccc(-c2ccc([C@H](O)[C@H]3O[C@H](CO)[C@@H](O)[C@H](O)[C@@H]3O)cc2)c1 | 
19 | 62 | 74.5 | CNC(=O)c1cccc(-c2ccc(O[C@H]3O[C@H](CO)[C@@H](O)[C@H](O)[C@@H]3O)c(C)c2)c1 | Drug uptake [9]: Active; concentration at 8 h [4]: 1 µM; Ratio [5]: > 10; clearance [6]: 98.4 mL/min/kg
20 | 250 | 72.8 | CNC(=O)c1cccc(-c2ccc([C@@H](O)[C@H]3O[C@H](CO)[C@@H](O)[C@H](O)[C@@H]3O)cc2)c1 | 
21 | 4000 |  | COC(=O)c1cccc(-c2ccc(S[C@H]3O[C@H](CO)[C@@H](O)[C@H](O)[C@@H]3O)cc2)c1 | 
22 | 125 | 74.6 | Cc1cc(-c2cccc3cnccc23)ccc1[C@@H](O)[C@H]1O[C@H](CO)[C@@H](O)[C@H](O)[C@@H]1O | 
23 | 16000 |  | COC(=O)c1cccc(-c2ccc(NC(=O)[C@H]3O[C@H](CO)[C@@H](O)[C@H](O)[C@@H]3O)cc2)c1 | 
24 | 2000 |  | CNC(=O)c1cccc(-c2ccc(C[C@H]3O[C@H](CO)[C@@H](O)[C@H](O)[C@@H]3O)c(C)c2)c1 | 
